# Test results reported in ChEMBL document CHEMBL5058577, “EUbOPEN Chemogenomics Library 2 (Multiplex)” (2022).
# Test system: HEK-293T
# Assay: Multiplex assay against HEK293T
# Type: toxicity, cell-based
# Settings: human
# Outline: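 Tubulin, mitochondrial-mass and membrane-permeability phenotypes are per cents of healthy-nucleus cells. Cells were gated by CellPathfinder machine learning into Hoechst high-intensity objects or normal cells, normal cells into healthy, pyknosed or fragmented nuclei, and pyknosed cells into mitotic or apoptotic. Before that, live cells stained at seeding with Hoechst33342, BioTracker Green Microtubule Cytoskeleton Dye, MitoTracker Red and Annexin V Alexa Fluor 680 were imaged on a CQ1 microscope at 37°C and 5% CO2 after compound addition.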
# [1] = 12 h, 1 µM, compound concentration 1 uM, replicate 1
# [2] = 12 h, 1 µM, compound concentration 1 uM, replicate 2
# [3] = 12 h, 10 µM, compound concentration 10 uM, replicate 1
# [4] = 12 h, 10 µM, compound concentration 10 uM, replicate 2
# [5] = 24 h, 1 µM, compound concentration 1 uM, replicate 1
# [6] = 24 h, 1 µM, compound concentration 1 uM, replicate 2
# [7] = 24 h, 10 µM, compound concentration 10 uM, replicate 1
# [8] = 24 h, 10 µM, compound concentration 10 uM, replicate 2
# [9] = 48 h, 1 µM, compound concentration 1 uM, replicate 1
# [10] = 48 h, 1 µM, compound concentration 1 uM, replicate 2
# [11] = 48 h, 10 µM, compound concentration 10 uM, replicate 1
# [12] = 48 h, 10 µM, compound concentration 10 uM, replicate 2
compound,measurement,setting,value
COc1c(C)cc(NC(=O)c2nn(Cc3ccc(F)cc3)c3c2CN(C(=O)c2ccc[nH]2)C[C@]3(C)C(N)=O)cc1C,Population Apoptotic (%),[1],42%
same,Population Fragmented Nuclei (%),[1],6%
same,Population Healthy Nuclei (%),[1],79%
same,Population Hoechst High Intensity Objects (%),[1],7%
same,Population Membrane Permeable-Phenotype (%),[1],0%
same,Population Mitochondria Different-Phenotype (%),[1],51%
same,Population Mitotic Cells (%),[1],57%
same,Population Normal (%),[1],92%
same,Population Pyknosed Nuclei (%),[1],13%
same,Population Tubulin-Different-Phenotype (%),[1],36%
same,Total Cell Count,[1],426
same,Population Apoptotic (%),[2],38%
same,Population Fragmented Nuclei (%),[2],7%
same,Population Healthy Nuclei (%),[2],75%
same,Population Hoechst High Intensity Objects (%),[2],5%
same,Population Mitochondria Different-Phenotype (%),[2],58%
same,Population Mitotic Cells (%),[2],61%
same,Population Normal (%),[2],94%
same,Population Pyknosed Nuclei (%),[2],17%
same,Population Tubulin-Different-Phenotype (%),[2],29%
same,Total Cell Count,[2],304
same,Population Apoptotic (%),[3],67%
same,Population Fragmented Nuclei (%),[3],4%
same,Population Healthy Nuclei (%),[3],77%
same,Population Hoechst High Intensity Objects (%),[3],13%
same,Population Membrane Permeable-Phenotype (%),[3],0%
same,Population Mitochondria Different-Phenotype (%),[3],90%
same,Population Mitotic Cells (%),[3],32%
same,Population Normal (%),[3],86%
same,Population Pyknosed Nuclei (%),[3],17%
same,Population Tubulin-Different-Phenotype (%),[3],62%
same,Total Cell Count,[3],383
same,Population Apoptotic (%),[4],59%
same,Population Fragmented Nuclei (%),[4],6%
same,Population Healthy Nuclei (%),[4],71%
same,Population Mitochondria Different-Phenotype (%),[4],95%
same,Population Mitotic Cells (%),[4],40%
same,Population Pyknosed Nuclei (%),[4],21%
same,Population Tubulin-Different-Phenotype (%),[4],63%
same,Total Cell Count,[4],285
same,Population Apoptotic (%),[5],21%
same,Population Fragmented Nuclei (%),[5],7%
same,Population Healthy Nuclei (%),[5],80%
same,Population Hoechst High Intensity Objects (%),[5],4%
same,Population Membrane Permeable-Phenotype (%),[5],0%
same,Population Mitochondria Different-Phenotype (%),[5],30%
same,Population Mitotic Cells (%),[5],78%
same,Population Normal (%),[5],95%
same,Population Pyknosed Nuclei (%),[5],12%
same,Population Tubulin-Different-Phenotype (%),[5],24%
same,Total Cell Count,[5],574
same,Population Apoptotic (%),[6],51%
same,Population Fragmented Nuclei (%),[6],5%
same,Population Healthy Nuclei (%),[6],86%
same,Population Mitochondria Different-Phenotype (%),[6],43%
same,Population Mitotic Cells (%),[6],48%
same,Population Pyknosed Nuclei (%),[6],7%
same,Population Tubulin-Different-Phenotype (%),[6],16%
same,Total Cell Count,[6],422
same,Population Apoptotic (%),[7],53%
same,Population Fragmented Nuclei (%),[7],6%
same,Population Healthy Nuclei (%),[7],73%
same,Population Hoechst High Intensity Objects (%),[7],11%
same,Population Membrane Permeable-Phenotype (%),[7],0%
same,Population Mitochondria Different-Phenotype (%),[7],91%
same,Population Mitotic Cells (%),[7],46%
same,Population Normal (%),[7],88%
same,Population Pyknosed Nuclei (%),[7],19%
same,Population Tubulin-Different-Phenotype (%),[7],61%
same,Total Cell Count,[7],403
same,Population Apoptotic (%),[8],67%
same,Population Fragmented Nuclei (%),[8],5%
same,Population Healthy Nuclei (%),[8],74%
same,Population Hoechst High Intensity Objects (%),[8],15%
same,Population Mitochondria Different-Phenotype (%),[8],92%
same,Population Mitotic Cells (%),[8],32%
same,Population Normal (%),[8],84%
same,Population Tubulin-Different-Phenotype (%),[8],56%
same,Total Cell Count,[8],313
same,Population Apoptotic (%),[9],21%
same,Population Fragmented Nuclei (%),[9],11%
same,Population Healthy Nuclei (%),[9],81%
same,Population Hoechst High Intensity Objects (%),[9],2%
same,Population Membrane Permeable-Phenotype (%),[9],1%
same,Population Mitochondria Different-Phenotype (%),[9],25%
same,Population Mitotic Cells (%),[9],78%
same,Population Normal (%),[9],97%
same,Population Pyknosed Nuclei (%),[9],6%
same,Population Tubulin-Different-Phenotype (%),[9],18%
same,Total Cell Count,[9],920
same,Population Apoptotic (%),[10],39%
same,Population Fragmented Nuclei (%),[10],12%
same,Population Hoechst High Intensity Objects (%),[10],3%
same,Population Mitochondria Different-Phenotype (%),[10],28%
same,Population Mitotic Cells (%),[10],60%
same,Population Normal (%),[10],96%
same,Population Tubulin-Different-Phenotype (%),[10],9%
same,Total Cell Count,[10],652
same,Population Apoptotic (%),[11],60%
same,Population Fragmented Nuclei (%),[11],8%
same,Population Healthy Nuclei (%),[11],76%
same,Population Hoechst High Intensity Objects (%),[11],14%
same,Population Membrane Permeable-Phenotype (%),[11],0%
same,Population Mitochondria Different-Phenotype (%),[11],93%
same,Population Mitotic Cells (%),[11],39%
same,Population Normal (%),[11],85%
same,Population Pyknosed Nuclei (%),[11],15%
same,Population Tubulin-Different-Phenotype (%),[11],66%
same,Total Cell Count,[11],467
same,Population Apoptotic (%),[12],80%
same,Population Fragmented Nuclei (%),[12],9%
same,Population Healthy Nuclei (%),[12],81%
same,Population Hoechst High Intensity Objects (%),[12],10%
same,Population Mitochondria Different-Phenotype (%),[12],90%
same,Population Mitotic Cells (%),[12],19%
same,Population Normal (%),[12],89%
same,Population Pyknosed Nuclei (%),[12],9%
same,Population Tubulin-Different-Phenotype (%),[12],59%
same,Total Cell Count,[12],376
